Source: paper PMC3994405 (Clinical cancer research : an official journal of the …, 2014)
Like-named read-outs stand apart in the source and are kept apart here.

System: peptide-MHC reactive CD8 T cells in PBLs from healthy donors
Type: cell-based, human
Conditions: PBLs after enrichment and 2-3 weeks culture
In short: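 PBLs washed in PBS with 2% FBS and stained with 0.1ug of each PE-coupled peptide-MHC multimer, 1h at 4°C. Anti-PE microbeads were added for 15 min, then magnetic column capture. Enriched cells were expanded 2–3 weeks in X-vivo with 5% human serum, 100 U/ml IL-2, 15 ng/ml IL-15, autologous negative-fraction feeders and anti-CD3/CD28 beads. Cells were then analysed by two-colour combinatorial multimer staining on lymphocyte/single/live/CD8 gates.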

Row | Sequence | Healthy Donors: number of times a response was detected/number of investigated HLA matched individuals (HLA-A3 restriction) | Healthy Donors: number of times a response was detected/number of investigated HLA matched individuals (HLA-A11 restriction) | other results
1 | KMALHGLPR | 1/14 | – | –
2 | LPRYFNVTL | – | – | Healthy Donors: number of times a response was detected/number of investigated HLA matched individuals (HLA-B7 restriction): 1/13
3 | NLPAYSVARV | – | – | Healthy Donors: number of times a response was detected/number of investigated HLA matched individuals (HLA-A2 restriction): 1/16
4 | SLFSNLMPK | – | 2/7A11 | –
5 | TVLGRKMTPK | 1/14 | – | –
6 | VTLRKRWVK | – | 1/7 | –
